Activity calls are given as the source filed them. The rule behind the calls is not given here.
Experiments:
Danio rerio [1] = species: Danio rerio; assay: Antiangiogenic activity in Tg(fli:eGFP) zebrafish embryo assessed as effect on phynotypic changes at 6.25 to 12.5 uM after 72 hrs post fertilization by fluorescence microscopic analysis; format: functional, organism-based
Procedure, shortened: (§1)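 Tg(fli1:eGFP) zebrafish embryos were selected at 48 hpf, 20–25 per well, and exposed to bile acids at 6.25, 12.5 and 25 μM in embryo water from DMSO stocks. Vehicle was 0.1% DMSO. At 72 hpf the solutions were replaced with fresh embryo water. Embryos were anesthetized with tricaine and imaged by stereo and fluorescence microscopy for sub-intestinal vessel sprouting and branching. Two experiments, 50 embryos per group.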

HUVEC [2] = assay: Antiangiogenic activity in HUVEC assessed as inhibition of endothelial tube formation at 25 uM after overnight incubation by inverted microscopic analysis; format: functional, cell-based; details: Homo sapiens
Procedure, shortened: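 HUVECs at passages 2–5 were seeded at 2 × 10^5 cells per well on a gelled basement membrane matrix, made as Matrigel mixed 1:1 with plain EBM-2. Bile acids were added at 12.5 and 25 μM, with DMSO as vehicle control, and cells were treated overnight. Bright-field images were taken at 10× from five fields per well. Nodes and tube lengths were quantified. Runs were in triplicate; statistics by one-way ANOVA (Dunnett).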

Danio rerio [3] = species: Danio rerio; assay: Toxicity in zebrafish embryo assessed as reduction in embryo survival up to 50 uM; format: organism-based; details: in vivo
HUVEC [4] = assay: Cytotoxicity against HUVEC assessed as reduction in cell death up to 12.5 uM after 24 hrs by MTT assay; format: cell-based; details: human
Procedure, shortened: (§2)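 HUVECs (passages 2–5, complete EBM-2) seeded at 5 × 10³ cells/well and left 24 h to adhere. Serum-starved 4 h, then exposed to bile acids (serial dilutions, 100 to 6.25 μM) in complete medium for 24 h. MTT added for 4 h at 37 °C, formazan dissolved in DMSO, absorbance read at 550 nm. Run in triplicate; three independent experiments.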

HUVEC [5] = assay: Cytotoxicity against HUVEC assessed as reduction in cell viability at 6.25 to 100 uM after 24 hrs by MTT assay; format: cell-based; details: human
Procedure, shortened: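 HUVECs at passages 2–5 were seeded at 5 × 10^3 cells per well in complete EBM-2 and allowed to adhere for 24 h. They were serum-starved 4 h, then given serially diluted bile acids (100 to 6.25 μM) in complete medium for 24 h. MTT was added for 4 h at 37 °C. Formazan was dissolved in DMSO and absorbance read at 550 nm. Three independent experiments.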

Danio rerio [6] = species: Danio rerio; assay: Pro-angiogenic activity in Tg(fli:eGFP) zebrafish embryo assessed as thickening of vessels at 6.25 uM after 72 hrs post fertilization by fluorescence microscopic analysis; format: functional, organism-based; procedure, shortened: as §1
Danio rerio [7] = species: Danio rerio; assay: Pro-angiogenic activity in Tg(fli:eGFP) zebrafish embryo assessed as sprouting of vessels at 6.25 uM after 72 hrs post fertilization by fluorescence microscopic analysis; format: functional, organism-based; procedure, shortened: as §1
Danio rerio [8] = species: Danio rerio; assay: Toxicity in Tg(fli:eGFP) zebrafish embryo assessed as embryo death at 25 uM after 72 hrs post fertilization by fluorescence microscopic analysis; format: organism-based; details: in vivo
Procedure, shortened: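 Tg(fli1:eGFP) embryos selected at 48 hpf, 20–25 per well, raised at 28.5 °C. Bile acids (DMSO stock, diluted in embryo water) given at 6.25, 12.5 or 25 μM; 0.1% DMSO as vehicle control. Solutions replaced with fresh water at 72 hpf, embryos anaesthetised with tricaine and sub-intestinal vessels imaged by fluorescence. Scored as percentage of embryos; two experiments, 50 embryos/group.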

Danio rerio [9] = species: Danio rerio; assay: Antiangiogenic activity in Tg(fli:eGFP) zebrafish embryo assessed as abnormality in vasculature in developing embryos at 25 uM after 72 hrs post fertilization by fluorescence microscopic analysis; format: functional, organism-based; details: 12.5 uM, in the assay text read “12.5 uM” for “25 uM”; procedure, shortened: as §1
Danio rerio [10] = species: Danio rerio; assay: Antiangiogenic activity in Tg(fli:eGFP) zebrafish embryo assessed as vascular modification by measuring formation of irregular pattern of branches at 12.5 uM after 72 hrs post fertilization by fluorescence microscopic analysis; format: functional, organism-based; procedure, shortened: as §1
HUVEC [11] = assay: Antiangiogenic activity in HUVEC assessed as decrease in tube length at 12.5 uM after overnight incubation by inverted microscopic analysis; format: functional, cell-based; details: Homo sapiens
Procedure, shortened: (§3)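 Wells coated with Matigel:plain EBM-2 (1:1). HUVECs added at 2 × 10⁵ cells/well with bile acid (12.5 or 25 μM) or vehicle and left overnight. Bright-field images at 10× from five fields per well; nodes and tube lengths counted. Triplicate, three independent experiments; one-way ANOVA with Dunnett's test.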

HUVEC [12] = assay: Antimigratory activity in HUVEC assessed as reduction in wound healing at 12.5 uM after 18 to 24 hrs by phase contrast microscopic analysis; format: functional, cell-based; details: Homo sapiens
Procedure, shortened: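 HUVECs grown to a confluent monolayer in 12-well plates and serum-deprived overnight. Scratched with a p200 tip, washed with DPBS, then given complete EBM-2 with 12.5 μM bile acid or DMSO vehicle. Imaged from a marked reference point at 0 h and after 18–24 h (phase contrast, 10×); percentage of migrated cells versus control. Triplicate; Dunnett's test.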

HUVEC [13] = assay: Antiangiogenic activity in HUVEC assessed as inhibition of endothelial tube formation at 12.5 to 25 uM after overnight incubation by inverted microscopic analysis; format: functional, cell-based; details: Homo sapiens; procedure, shortened: as §3
HUVEC [14] = assay: Decrease in VEGFR1 m-RNA expression in HUVEC at 12.5 uM after 12 to 24 hrs by RT-qPCR analysis relative to control; format: functional, Homo sapiens
Procedure, shortened: (§4)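 HUVECs treated with 12.5 μM bile acid or DMSO for 12 and 24 h. Total RNA extracted and 1 μg reverse-transcribed. SYBR-green qPCR for VEGFR1/VEGFR2: 95 °C 10 min, then 40 cycles of 95 °C 5 s / 60 °C 30 s. ΔΔCT normalised to GAPDH and expressed as fold change over control; repeated twice.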

Danio rerio [15] = species: Danio rerio; assay: Toxicity in Tg(fli:eGFP) zebrafish embryo assessed as embryo death at 3 uM after 72 hrs post fertilization by fluorescence microscopic analysis; format: organism-based; details: in vivo
HUVEC [16] = assay: Cytotoxicity against HUVEC assessed as cell death at 100 uM after 24 hrs by MTT assay relative to control; format: cell-based; details: human; procedure, shortened: as §2
HUVEC [17] = assay: Cytotoxicity against HUVEC assessed as cell death after 24 hrs by MTT assay relative to control; details: human
Danio rerio [18] = species: Danio rerio; assay: Toxicity in zebrafish embryo assessed as reduction in embryo survival at 3.25 uM; format: organism-based; details: in vivo
HUVEC [19] = assay: Decrease in VEGFR2 m-RNA expression in HUVEC at 12.5 uM after 12 to 24 hrs by RT-qPCR analysis relative to control; format: functional, Homo sapiens; procedure, shortened: as §4
HUVEC [20] = assay: Antiangiogenic activity in HUVEC assessed as induction of irregular stress fiber formation at 12.5 uM after overnight incubation by FITC-conjugated phalloidin staining based confocal microscopic analysis; format: functional, cell-based; details: Homo sapiens
Procedure, shortened: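 HUVECs grown to 70% confluency on coverslips and treated with bile acids overnight. Fixed in 4% paraformaldehyde for 5 min and blocked with 1% BSA/0.1% Triton X-100 for 2 h. Stained with anti-VE-cadherin (1:200, 4 °C overnight) plus Alexa-488 secondary, FITC-phalloidin (1:100) for F-actin, and DAPI. Confocal imaging; repeated twice.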

HUVEC [21] = assay: Cytotoxicity against HUVEC assessed as reduction in cell viability at >25 uM after 24 hrs by MTT assay; format: cell-based; details: human; procedure, shortened: as §2
HUVEC [22] = assay: Antiangiogenic activity in HUVEC assessed as decrease in number of nodes at 12.5 uM after overnight incubation by inverted microscopic analysis; format: functional, cell-based; details: Homo sapiens; procedure, shortened: as §3

Q: `C[C@H](CCC(=O)O)[C@H]1CC[C@H]2[C@@H]3[C@H](O)C[C@@H]4C[C@H](O)CC[C@]4(C)[C@H]3C[C@H](O)[C@]12C` [CHOLIC ACID] was tested. Which Activity (Danio rerio [1]) did it give?
A: inactive

Q: What about the Activity (HUVEC [2]) of the same compound?
A: Active

Q: And the Activity (Danio rerio [3])?
A: Non-Toxic

Q: And the Activity (HUVEC [4])?
A: Non-Toxic

Q: What about the Activity (HUVEC [5]) of the same compound?
A: Non-Toxic

Q: Which results are given for `C[C@H](CCC(=O)O)[C@H]1CC[C@H]2[C@@H]3CC[C@@H]4C[C@H](O)CC[C@]4(C)[C@H]3C[C@H](O)[C@]12C` [DEOXYCHOLIC ACID]?
A: Activity (Danio rerio [6]): Active; Activity (HUVEC [2]): Active; Activity (Danio rerio [7]): Active; Activity (Danio rerio [3]): Non-Toxic; Activity (Danio rerio [8]): Toxic; Activity (HUVEC [4]): Non-Toxic; Activity (HUVEC [5]): Non-Toxic; Activity (Danio rerio [9]): Active; Activity (Danio rerio [10]): Active

Q: Which results are given for `C[C@H](CCC(=O)O)[C@H]1CC[C@H]2[C@@H]3CC[C@@H]4C[C@H](O)CC[C@]4(C)[C@H]3CC[C@]12C` [LITHOCHOLIC ACID]?
A: Activity (HUVEC [11]): Active; Activity (HUVEC [12]): Active; Activity (HUVEC [13]): Active; fold change (FC) (HUVEC [14]): 2; Activity (Danio rerio [15]): Toxic; Activity (HUVEC [16]): 75%; Activity (HUVEC [17]): Toxic; Activity (Danio rerio [18]): Toxic; fold change (FC) (HUVEC [19]): 2; Activity (HUVEC [4]): Non-Toxic; Activity (HUVEC [20]): Active; Activity (HUVEC [21]): Toxic; Activity (HUVEC [22]): Active

— ChEMBL document CHEMBL4257469, “Deciphering the role of hydrophobic and hydrophilic bile acids in angiogenesis using in vitro and in vivo model systems” (Medchemcomm, 2017)
